Legend:
[1] = target: Human immunodeficiency virus type 1 reverse transcriptase (Human immunodeficiency virus 1, UniProt Q72547); test: Inhibition of HIV1 reverse transcriptase using poly(ra)/oligo(dT)15 homopolymer template as substrate after 1 hr
MT4 = test: Cytotoxicity against human MT4 cells after 3 days by XTT assay; assay type: cell-based; details: mt4, 72 h
Outline: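 MT4 cells (5 × 10⁴/well) exposed to graded compound concentrations at 37 °C for 3 days. CCK-8 reagent then added, with a further 4 h at 37 °C for XTT formazan colour development. Absorbance read at 450 nm to give CC₅₀. Each compound run in triplicate.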

[2] = tested on: Human immunodeficiency virus 1; test: Antiviral activity against HIV1 SF33 infected in human MT4 cells assessed as inhibition of viral p24 antigen production after 7 days by ELISA; assay type: functional, organism-based; details: Human immunodeficiency virus 1, SF33, MT4, 168 h
Outline: (§1)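 MT4 cells (4 × 10⁴/well) were infected with 200 TCID₅₀ of HIV-1 and incubated 2 h at 37 °C. Compounds were then added at serial dilutions. Each compound was run in triplicate, reported as mean SD.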

[3] = tested on: Human immunodeficiency virus 1; test: Antiviral activity against NNRTI-resistant HIV1 A17 expressing reverse transcriptase K103N and Y181C mutant infected in human MT4 cells assessed as inhibition of viral p24 antigen production after 7 days by ELISA; assay type: functional, organism-based; details: Human immunodeficiency virus 1, A17, MT4, 168 h; outline: as §1
[4] = Selectivity index, ratio of CC50 for human MT4 cells to EC50 for HIV1 SF33; assay type: toxicity, cell-based; details: read-out: Ratio CC50/EC50
Outline: (§2)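 SI is CC₅₀ in MT4 cells over EC₅₀ for each strain. For CC₅₀, MT4 cells (5 × 10⁴/well) were exposed to graded compound concentrations for 3 days at 37 °C, then given CCK-8/XTT for 4 h at 37 °C and read at 450 nm absorbance. Assays were run in triplicate.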

[5] = Selectivity index, ratio of CC50 for human MT4 cells to EC50 for NNRTI-resistant HIV1 A17 expressing reverse transcriptase K103N and Y181C mutant; assay type: toxicity, cell-based; details: read-out: Ratio CC50/EC50; outline: as §2
[6] = tested on: Human immunodeficiency virus 1; test: Ratio of nevirapine EC50 to compound EC50 for HIV1 SF33; assay type: functional

SMILES | IC50 [1] [nM] | CC50 (MT4) [nM] | EC50 [2] [nM] | EC50 [3] [nM] | selectivity ratio [4] | selectivity ratio [5] | Ratio EC50 [6]
CCOCn1c(Cc2ccccc2)c(I)c(=O)[nH]c1=O | 114 |  |  |  |  |  | 
CCOCn1c(Cc2cc(C)cc(C)c2)c(I)c(=O)[nH]c1=O | 110 | 142000 | 6 | 637 | 23700 | 222 | 
CCOCn1c(Cc2cc(F)cc(F)c2)c(I)c(=O)[nH]c1=O | 11800 | 300000 | 537 | > 10000 | 559 | < 30 | 
O=c1[nH]c(=O)n(COCc2ccccc2)c(Cc2ccccc2)c1I | 10 | 74800 | 45 | > 10000 | 1660 | < 7 | 
Cc1cc(C)cc(Cc2c(I)c(=O)[nH]c(=O)n2COCc2ccccc2)c1 | 3 | 98300 | 2 | 91 | 38200 | 1080 | 325
O=c1[nH]c(=O)n(COCc2ccccc2)c(Cc2cc(F)cc(F)c2)c1I | 15 | 121000 | 6 | 2540 | 20200 | 48 | 46
CCOCn1c(Cc2ccccc2)c(Br)c(=O)[nH]c1=O | 1820 | 155000 | 2070 | > 10000 | 75 | < 15.5 | 
CCOCn1c(Cc2cc(C)cc(C)c2)c(Br)c(=O)[nH]c1=O | 210 |  |  |  |  |  | 
O=c1[nH]c(=O)n(COCc2ccccc2)c(Cc2ccccc2)c1Br | 1520 | 67400 | 1720 | > 10000 | 39 | < 6.7 | 
Cc1cc(C)cc(Cc2c(Br)c(=O)[nH]c(=O)n2COCc2ccccc2)c1 | 43 | 152000 | 9 | 601 | 16900 | 253 | 
CCOCn1c(Cc2ccccc2)c(N(C)C)c(=O)[nH]c1=O | 162 | 166000 | 614 | > 10000 | 270 | < 16.6 | 
CCOCn1c(Cc2cc(C)cc(C)c2)c(N(C)C)c(=O)[nH]c1=O | 39 |  |  |  |  |  | 
CN(C)c1c(Cc2ccccc2)n(COCc2ccccc2)c(=O)[nH]c1=O | 12 | 91800 | 345 | > 10000 | 264 | < 9 | 
Cc1cc(C)cc(Cc2c(N(C)C)c(=O)[nH]c(=O)n2COCc2ccccc2)c1 | 21 | 55800 | 14 | 2200 | 5200 | 25 | 46
Cc1cc(C)cc(Cc2c(I)c(N)nc(=O)n2COCc2ccccc2)c1 | 7220 |  |  |  |  |  | 
Cc1cc(C)cc(Cc2c(Br)c(N)nc(=O)n2COCc2ccccc2)c1 | 16300 |  |  |  |  |  | 
CC(C)c1c(Cc2ccccc2)n(COCc2ccccc2)c(=O)[nH]c1=O | 20 | 84600 | 22 | > 10000 | 3840 | < 6.6 | 
Cc1ccnc2c1NC(=O)c1cccnc1N2C1CC1 [NEVIRAPINE] |  | 325000 | 68 | > 10000 |  |  | 

Reference: ChEMBL document CHEMBL2040821, “Design, synthesis, and biological evaluation of 1-[(2-benzyloxyl/alkoxyl)methyl]-5-halo-6-aryluracils as potent HIV-1 non-nucleoside reverse transcriptase inhibitors with an improved drug resistance profile” (J Med Chem, 2012)
